# CCR6 antag – CCR6 (human) receptor antagonism | CHO-K1 CCR6 PathHunter beta-arrestin, luminescence, CCL20-stimulated | inhibition, % at 20 µM | hit rate 0.49% among 340,000 | AID 493098;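 active = compounds whose inhibition of the agonist-driven luminescence signal at 20 µM reaches about 50%, limit read from the data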;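 also: cells stimulated with CCL20 at 14 nM final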
# B2AR ag – activates human beta-2 adrenergic receptor causing internalization; hit rate 0.43% among 340,000; P07550; response, % (concentration not given with the values); Am2.2-beta2AR cells, FAP receptor internalization, flow cytometry;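 active = response above a set limit, near 3 SD of response in nonfluorescent compounds, cut at about 42% in these data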
# APJ ag – agonists of human APJ apelin receptor; P35414; CHO-K1 APJ PathHunter beta-arrestin, luminescence; 0% DMSO wells, 100% apelin; activation, % at 20 µM; hit rate 0.11% among 330,000; AID 2520;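 active = activation more than six SD over the plate average, tested at 20 µM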
#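 system = engineered CHO-K1 APJ arrestin reporter cells | input = 1000 cells per well | timing = overnight seeding, 90 min compound at 25 °C, 1 h detection | measured by = enzyme-fragment complementation luminescence | read-out = beta-arrestin recruitment to APJ as agonist activity, luminescent signal | control set = negative DMSO alone, positive Apelin-13 at 10 nM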
# CXCR6 inh – inhibitors of human CXCR6 receptor; inhibition, % at 20 µM; O00574; hit rate 0.36% among 360,000; CHO-K1 PathHunter CXCR6 beta-arrestin, luminescence; in the data active = inhibition above about 34%, passing the limit was not always enough;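 also: antagonist mode with CXCL16 agonist at 10 nM final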
# Target sequence (O00574 whole entry, looked up): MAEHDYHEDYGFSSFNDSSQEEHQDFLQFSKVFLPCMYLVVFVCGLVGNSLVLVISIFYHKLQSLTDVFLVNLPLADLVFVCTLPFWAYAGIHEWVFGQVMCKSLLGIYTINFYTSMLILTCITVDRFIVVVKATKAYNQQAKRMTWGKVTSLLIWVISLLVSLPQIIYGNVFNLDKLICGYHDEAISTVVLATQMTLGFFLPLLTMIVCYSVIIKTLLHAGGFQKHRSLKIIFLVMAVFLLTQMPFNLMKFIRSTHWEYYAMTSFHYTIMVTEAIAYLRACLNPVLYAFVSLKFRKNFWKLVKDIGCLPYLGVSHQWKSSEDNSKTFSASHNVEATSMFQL
# APJ antag – antagonists of human APJ apelin receptor; P35414; CHO-K1 APJ beta-arrestin complementation, luminescence; inhibition, % at 20 µM; hit rate 0.32% among 330,000;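 active = inhibition above about 40% at 20 µM, limit read from the data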;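 also: cells challenged with 10 nM apelin-13 agonist together with compound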
# EBI2 block – blocks human EBI2 receptor beta-arrestin signaling. hit rate 0.81% among 360,000. AID 651636. EBI2 beta-arrestin recruitment, luminescence, 7a,25-OHC stimulated. inhibition, % at 5 µM; in the data active = inhibition above about 38%;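 also: enzyme fragment complementation signal reports receptor beta-arrestin coupling in cells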
# APJ antag conf – APJ receptor antagonism confirmation. inhibition, % at 20 µM. AID 2766. APJ beta-arrestin recruitment, luminescence, antagonist mode. shares compounds with APJ antag. hit rate 66% among 950; in the data active = inhibition above about 50%
# Hits are given with their value; – = inactive; · = not tested or not shown. Hits are enriched below; roughly 1.8% of the tested compounds scored in any of these assays.
SMILES,CCR6 antag,B2AR ag,APJ ag,CXCR6 inh,APJ antag,EBI2 block,APJ antag conf
Cc1ccc(NS(=O)(=O)c2cc([N+](=O)[O-])ccc2N/N=C/c2sc(N3CCOCC3)nc2-c2ccccc2)c(C)c1,59.6,–,–,49.4,67.9,–,118.5
COc1cccc(N=Nc2ccc(O)c3ncccc23)c1,60,–,–,90,66,–,96
COc1cc(C(=O)N/N=C(\c2ccccc2)c2ccccn2)cc(OC)c1OC,90,–,–,63,43,–,73
Cc1nn(CC(=O)NCCCc2ccccc2)c(=O)c2cc3occc3n12,–,–,–,–,41,–,–
Cc1cccc(NC(=S)N/N=C2/CCCCc3ccccc32)c1,–,–,–,–,48,–,93
N#Cc1cn(Cc2cccc(Cl)c2)c2ccccc12,–,–,–,–,–,–,·
COc1cccc(C(=O)Nc2ccccc2)c1,–,–,–,–,–,–,·
O=C1NC(=Nc2ccc(Cl)cc2)/C(=C/c2ccco2)S1,–,–,–,–,–,–,·
O=C(O)CCS(=O)(=O)c1nc(-c2cccs2)cc(C(F)(F)F)n1,–,–,–,–,–,–,·
CCN(CC)CCN(C(=O)c1ccc(C(=O)c2ccccc2)cc1)c1nc2ccc(OC)cc2s1,–,–,–,–,51,–,–
Nc1c(N2CCN(c3ccccc3)CC2)c2ccccc2oc1=O,60,–,–,–,46,–,57
N#Cc1c(N)n(CCCN2CCOCC2)c2nc3ccccc3nc12,–,–,–,–,42.6,–,–
CC1CCCCN1S(=O)(=O)c1ccc(C(=O)N(CCCN(C)C)c2nc3ccc(Br)cc3s2)cc1 (configuration not stated),–,–,–,–,48,–,–
CCCCn1c(NC(=O)c2ccc(Br)o2)c(S(=O)(=O)c2ccccc2)c2nc3ccccc3nc21,–,–,–,–,55,–,–
CCn1c(-c2ccccc2)ccc(C#N)c1=O,–,–,–,–,50,–,–
CCCCN(C=O)c1c(CC)nc2c(OCCOc3ccc(F)cc3)cccn12,·,·,·,–,·,–,·
COc1ccccc1OCC(=O)Nc1ccc2c(c1)C(=O)N(CC1CCCO1)C2=O (configuration not stated),–,–,–,–,–,–,·
CCOC(=O)c1cc(-c2cc(OC)c(OC)c(OC)c2)nc2c1c(=O)[nH]c(=O)n2Cc1ccccc1,–,–,–,–,55,–,–
CC(C)(C)c1ccc(C(=O)NNC(=S)NC(=O)c2cccnc2)cc1,–,–,–,–,–,–,·
S=C(Nc1ccccc1)Nc1ccccn1,·,·,·,–,·,–,·
O=C1C2C3CCCC3=C3CCCC3C2C(=O)N1c1cccc(Cl)c1 (configuration not stated),–,–,–,–,44,–,–
COc1ccc(NC(=O)Nc2cccc3c2O[C@@H](CN(C)CC2CCCCC2)[C@@H](C)CN([C@H](C)CO)C3=O)cc1,–,–,–,–,62,–,62
O=C(Cc1coc(-c2ccc(F)cc2)n1)NC1CCCCC1,–,–,–,–,60.5,–,–
COCCCNC(=O)C[C@@H]1C[C@@]2(C(=O)OC)CC(C)(C)CC=C2N(Cc2ccccc2)C1=O,·,·,·,·,·,–,·
O=C(c1ccccc1)c1cccn1CC(=O)N1CCc2ccccc2C1,51,–,–,48,50,–,94
SMILES,CCR6 antag,B2AR ag,APJ ag,CXCR6 inh,APJ antag,EBI2 block,APJ antag conf
O=C(NCc1ccc(F)cc1)C1CCN(S(=O)(=O)c2ccc(Cl)cc2)CC1,–,–,–,–,–,–,·
O=C(O)c1ccc(Oc2ccc(C(F)(F)F)cn2)cc1,–,–,–,–,–,–,·
O=C(CSc1nc2ccccc2c(=O)[nH]1)NCc1ccc(Cl)cc1,–,–,–,–,–,–,·
COc1cccc(Oc2ccc(C(F)(F)F)cc2NC(=O)CN2C(=O)NC3(CCCC3)C2=O)c1,–,–,–,–,–,–,·
COc1cccc(C2=CC(=O)C[C@H](c3ccc(F)cc3)C2)c1,–,–,–,–,–,–,·
CCCCCn1c(N)c(C#N)c2nc3ccccc3nc21,–,–,–,–,–,–,·
Oc1ccc(Cl)cc1C1=NNC(c2cccs2)C1 (configuration not stated),–,–,–,–,–,–,·
COc1cccc(NC(=O)CN(C)C(=O)CCCc2nc3ccccc3c(=O)[nH]2)c1,–,–,–,–,–,–,·
CCNC(=O)N(C)c1c(CC)nc2ccc(C(=O)N3CCN(S(=O)(=O)CC)CC3)cn12,·,·,·,–,·,–,·
COc1cc(C(=O)NC(=S)Nc2ccc([N+](=O)[O-])cc2C)cc(OC)c1OC,–,–,–,–,43.0,–,65.1
Cc1cccc(/C=C/C(=O)c2ccc(N3CCOCC3)cc2)c1,·,·,–,·,–,·,·
Cc1ccc(C(=O)Nc2ccc(N3CCOCC3)cc2)cc1,–,–,–,–,–,–,·
Cn1cnnc1SCC(=O)n1c2ccccc2c2ccccc21,–,–,–,–,–,–,·
COc1ccc2c(c1)C(=O)[C@H](O)[C@@H](c1ccc(OC)c(Br)c1)O2,62,·,–,·,58,·,103
O=C1NN(c2ccccc2)C(=O)/C1=C\c1ccc(-c2cc([N+](=O)[O-])ccc2O)o1,62,–,–,43,46,–,93
COc1cc(OC)cc(C(=O)N[C@H](C(=O)OCC(=O)c2ccc(C)c([N+](=O)[O-])c2)C(C)C)c1,50,–,–,–,48,–,51
CC(=O)Nc1cc(-c2cccc(F)c2)cn2c(-c3ccc(F)cc3)cnc12,·,·,·,–,·,–,·
O=C(CSc1nc2c([nH]c3ccccc32)c(=O)n1-c1ccccc1)NCC1CCCO1 (configuration not stated),73.0,–,–,53.0,63.7,–,83.1
O=C1OCC(CO)(CO)N=C1NNc1ccc(Cl)c(Cl)c1,–,–,–,–,55,–,67
CC1(C)Oc2ccc3ccc(=O)oc3c2/C(=C/NNC(N)=O)C1=O,71,–,–,–,50,–,62
COc1cccc(C2c3cc4c(cc3OC(N3CCOCC3)C2C)OCO4)c1O (configuration not stated),–,–,·,–,·,–,·
O=C1Nc2cc(C(=O)NCCCN3CCCC3)ccc2S/C1=C\c1ccccc1,–,–,–,–,–,–,·
Cc1ccc(NC(=S)NCC2CCCO2)cc1 (configuration not stated),–,–,–,–,45,–,–
COc1ccc(Nc2nnc(SC(C(=O)Nc3cc(C)ccc3C)c3ccccc3)s2)cc1 (configuration not stated),–,–,–,–,–,–,·
CC(=O)Nc1cc(-c2ccoc2)cn2c(-c3ccccc3)cnc12,·,·,·,–,·,–,·
Oc1ccc(-c2nnc(Nc3cccc(O)c3)c3ccccc23)cc1,–,–,–,–,67,–,–
O=C(COc1cc(Cl)ccc1Cl)N1CCNC1=O,–,–,–,–,–,–,·
CCc1nc2c(OCCc3cccc(OC)c3)cccn2c1N(C)C(=O)c1ccc(OC)cc1,·,·,·,–,·,–,·

# Assay outcomes from PubChem BioAssay.
